Results as given in ChEMBL document CHEMBL4145444, “Investigating the structure-activity relationships of N'-[(5-nitrofuran-2-yl) methylene] substituted hydrazides against Trypanosoma cruzi to design novel active compounds” (Eur J Med Chem, 2018).
pIC50: −log10 of the molar value.

tested on: Trypanosoma cruzi; assay: Antitrypanosomal activity against Trypanosoma cruzi Colombiana Tc1 epimastigotes measured after 72 hrs; assay type: functional, organism-based; settings: not given
In short: (§1)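 Exponentially growing epimastigotes (1.0*10^7 parasites/mL) cultured in LIT-FCS medium with compound from 0.4 to 300.0 µM, added from DMSO stock (DMSO ≤1.0%), 72 h at 28 °C. Viable parasites read by absorbance at 562 nm. PGI computed against untreated culture after subtracting compound/medium blanks. IC50 from sigmoid dose-response fit using at least six concentrations. Triplicates, at least two independent experiments.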

Compound	log1/IC50
CCCCCC(=O)N/N=C/c1ccc([N+](=O)[O-])o1	5.12
CCCOc1ccc(C(=O)N/N=C/c2ccc([N+](=O)[O-])o2)cc1	5.28
COc1ccc(C(=O)N/N=C/c2ccc([N+](=O)[O-])o2)cc1	5.09
O=C(N/N=C/c1ccc([N+](=O)[O-])o1)C1CCCC1	5.01
N#CCC(=O)N/N=C/c1ccc([N+](=O)[O-])o1	4.22
O=C(N/N=C/c1ccc([N+](=O)[O-])o1)c1cccc([N+](=O)[O-])c1	4.39
Cc1cccc(C(=O)N/N=C/c2ccc([N+](=O)[O-])o2)c1	5.07
CCCCc1ccc(C(=O)N/N=C/c2ccc([N+](=O)[O-])o2)cc1	5.61
CCCc1ccc(C(=O)N/N=C/c2ccc([N+](=O)[O-])o2)cc1	5.14
CC(=O)N/N=C/c1ccc([N+](=O)[O-])o1 [NIHYDRAZONE]	5.02
N#Cc1ccc(C(=O)N/N=C/c2ccc([N+](=O)[O-])o2)cc1	4.69
O=C(N/N=C/c1ccc([N+](=O)[O-])o1)c1ccccc1	4.95
O=C(N/N=C/c1ccc([N+](=O)[O-])o1)c1cccs1	4.82
O=C(N/N=C/c1ccc([N+](=O)[O-])o1)c1ccc2ccccc2c1	5.12
CC(C)(C)c1ccc(C(=O)N/N=C/c2ccc([N+](=O)[O-])o2)cc1	5.21
O=C(N/N=C/c1ccc([N+](=O)[O-])o1)C1CCCCC1	4.99
CCCCCCCCC(=O)N/N=C/c1ccc([N+](=O)[O-])o1	5.09

same assay, conditions: Trypanosoma cruzi, Colombiana, 72 h

Compound	pIC50
O=C(Cn1ccnc1[N+](=O)[O-])NCc1ccccc1 [BENZNIDAZOLE]	4.32
CCCCCC(=O)N/N=C/c1ccc([N+](=O)[O-])o1	5.12
CCCOc1ccc(C(=O)N/N=C/c2ccc([N+](=O)[O-])o2)cc1	5.28
COc1ccc(C(=O)N/N=C/c2ccc([N+](=O)[O-])o2)cc1	5.09
O=C(N/N=C/c1ccc([N+](=O)[O-])o1)C1CCCC1	5.01
N#CCC(=O)N/N=C/c1ccc([N+](=O)[O-])o1	4.22
O=C(N/N=C/c1ccc([N+](=O)[O-])o1)c1cccc([N+](=O)[O-])c1	4.39
Cc1cccc(C(=O)N/N=C/c2ccc([N+](=O)[O-])o2)c1	5.07
CCCCc1ccc(C(=O)N/N=C/c2ccc([N+](=O)[O-])o2)cc1	5.61
CCCc1ccc(C(=O)N/N=C/c2ccc([N+](=O)[O-])o2)cc1	5.14
CC(=O)N/N=C/c1ccc([N+](=O)[O-])o1 [NIHYDRAZONE]	5.02
N#Cc1ccc(C(=O)N/N=C/c2ccc([N+](=O)[O-])o2)cc1	4.69
O=C(N/N=C/c1ccc([N+](=O)[O-])o1)c1ccccc1	4.95
O=C(N/N=C/c1ccc([N+](=O)[O-])o1)c1cccs1	4.82
O=C(N/N=C/c1ccc([N+](=O)[O-])o1)c1ccc2ccccc2c1	5.12
CC(C)(C)c1ccc(C(=O)N/N=C/c2ccc([N+](=O)[O-])o2)cc1	5.21
O=C(N/N=C/c1ccc([N+](=O)[O-])o1)C1CCCCC1	4.99
CCCCCCCCC(=O)N/N=C/c1ccc([N+](=O)[O-])o1	5.09

tested on: not listed separately; assay: Selectivity index, ratio of CC50 for cytotoxicity against human U2OS cells to IC50 for Trypanosoma cruzi Y Tc2 amastigotes infected in human U2OS cells; assay type: toxicity, cell-based; settings: read-out: Ratio CC50/IC50
In short: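 Ratio of U2OS CC50 to Y-strain amastigote IC50, both from the same 72 h Draq5-stained HCS assay in infected U2OS cells (2-fold series up to 200 μM, 1% DMSO).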

Compound	selectivity ratio
CCCCCC(=O)N/N=C/c1ccc([N+](=O)[O-])o1	7.39
CCCCc1ccc(C(=O)N/N=C/c2ccc([N+](=O)[O-])o2)cc1	14.7
CC(=O)N/N=C/c1ccc([N+](=O)[O-])o1 [NIHYDRAZONE]	8.49
N#Cc1ccc(C(=O)N/N=C/c2ccc([N+](=O)[O-])o2)cc1	12.1
O=C(N/N=C/c1ccc([N+](=O)[O-])o1)c1cccs1	53.9
O=C(N/N=C/c1ccc([N+](=O)[O-])o1)c1ccc2ccccc2c1	34.3
CC(C)(C)c1ccc(C(=O)N/N=C/c2ccc([N+](=O)[O-])o2)cc1	> 140
O=C(N/N=C/c1ccc([N+](=O)[O-])o1)C1CCCCC1	8.77

tested on: Trypanosoma cruzi; assay: Antitrypanosomal activity Trypanosoma cruzi Bug 2149 cl10 Tc5 epimastigotes measured after 72 hrs; assay type: functional, organism-based; settings: not given
In short: as §1, with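 “°C.” for “°C. Viable parasites read by absorbance at 562 nm.”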

Compound	log1/IC50
N#CCC(=O)N/N=C/c1ccc([N+](=O)[O-])o1	4.56
O=C(N/N=C/c1ccc([N+](=O)[O-])o1)c1cccc([N+](=O)[O-])c1	4.52
CCCCc1ccc(C(=O)N/N=C/c2ccc([N+](=O)[O-])o2)cc1	5.33
O=C(N/N=C/c1ccc([N+](=O)[O-])o1)c1cccs1	5.16
O=C(N/N=C/c1ccc([N+](=O)[O-])o1)c1ccc2ccccc2c1	5

same assay, conditions: Trypanosoma cruzi, Bug 2149 cl10, CL1-0, 72 h

Compound	pIC50
N#CCC(=O)N/N=C/c1ccc([N+](=O)[O-])o1	4.56
O=C(N/N=C/c1ccc([N+](=O)[O-])o1)c1cccc([N+](=O)[O-])c1	4.52
O=C(N/N=C/c1ccc([N+](=O)[O-])o1)c1cccs1	5.16
O=C(N/N=C/c1ccc([N+](=O)[O-])o1)c1ccc2ccccc2c1	5.00

tested on: Trypanosoma cruzi; assay: Antitrypanosomal activity against Trypanosoma cruzi Silvio X10 cl1 Tc1 epimastigotes measured after 72 hrs; assay type: functional, organism-based; settings: not given
In short: as §1, with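 “°C.” for “°C. Viable parasites read by absorbance at 562 nm.”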

Compound	log1/IC50
N#CCC(=O)N/N=C/c1ccc([N+](=O)[O-])o1	4.39
O=C(N/N=C/c1ccc([N+](=O)[O-])o1)c1cccc([N+](=O)[O-])c1	4.28
CCCCc1ccc(C(=O)N/N=C/c2ccc([N+](=O)[O-])o2)cc1	5.32
O=C(N/N=C/c1ccc([N+](=O)[O-])o1)c1cccs1	4.89
O=C(N/N=C/c1ccc([N+](=O)[O-])o1)c1ccc2ccccc2c1	5.02

same assay, conditions: Trypanosoma cruzi, Silvio X10 cl1, 72 h

Compound	pIC50
N#CCC(=O)N/N=C/c1ccc([N+](=O)[O-])o1	4.39
O=C(N/N=C/c1ccc([N+](=O)[O-])o1)c1cccc([N+](=O)[O-])c1	4.28
O=C(N/N=C/c1ccc([N+](=O)[O-])o1)c1cccs1	4.89
O=C(N/N=C/c1ccc([N+](=O)[O-])o1)c1ccc2ccccc2c1	5.02

tested on: Trypanosoma cruzi; assay: Antitrypanosomal activity Trypanosoma cruzi Y Tc2 epimastigotes measured after 72 hrs; assay type: functional, organism-based; settings: not given; in short: as §1

Compound	log1/IC50
O=C(N/N=C/c1ccc([N+](=O)[O-])o1)c1cccc([N+](=O)[O-])c1	4.36
CCCCc1ccc(C(=O)N/N=C/c2ccc([N+](=O)[O-])o2)cc1	5.51
O=C(N/N=C/c1ccc([N+](=O)[O-])o1)c1ccc2ccccc2c1	5.15

The next lines start with the values.

log1/IC50	Compound
4.09	N#CCC(=O)N/N=C/c1ccc([N+](=O)[O-])o1
5.26	O=C(N/N=C/c1ccc([N+](=O)[O-])o1)c1cccs1

same assay, conditions: Trypanosoma cruzi, Y, 72 h

Compound	pIC50
O=C(N/N=C/c1ccc([N+](=O)[O-])o1)c1cccc([N+](=O)[O-])c1	4.36
O=C(N/N=C/c1ccc([N+](=O)[O-])o1)c1ccc2ccccc2c1	5.15

Other lines, results leading:

pIC50	Compound
4.10	N#CCC(=O)N/N=C/c1ccc([N+](=O)[O-])o1
5.26	O=C(N/N=C/c1ccc([N+](=O)[O-])o1)c1cccs1

tested on: not listed separately; assay: Cytotoxicity against human U2OS cells assessed as reduction in cell viability; assay type: cell-based; settings: not given

Compound	CC50 [µM]
O=C(Cn1ccnc1[N+](=O)[O-])NCc1ccccc1 [BENZNIDAZOLE]	> 200
CCCCCC(=O)N/N=C/c1ccc([N+](=O)[O-])o1	19.3
CCCCc1ccc(C(=O)N/N=C/c2ccc([N+](=O)[O-])o2)cc1	19.6
CC(=O)N/N=C/c1ccc([N+](=O)[O-])o1 [NIHYDRAZONE]	39.2
N#Cc1ccc(C(=O)N/N=C/c2ccc([N+](=O)[O-])o2)cc1	21.4
O=C(N/N=C/c1ccc([N+](=O)[O-])o1)c1cccs1	57.2
O=C(N/N=C/c1ccc([N+](=O)[O-])o1)c1ccc2ccccc2c1	64.2
CC(C)(C)c1ccc(C(=O)N/N=C/c2ccc([N+](=O)[O-])o2)cc1	> 200
O=C(N/N=C/c1ccc([N+](=O)[O-])o1)C1CCCCC1	25.4

tested on: Trypanosoma cruzi; assay: Antitrypanosomal activity against Trypanosoma cruzi Y Tc2 amastigotes infected in human U2OS cells after 72 hrs by Draq5 staining based HCS analysis; assay type: functional, organism-based; settings: not given
In short: (§2)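 U2OS cells (700/well, high-glucose DME, 10% FBS) seeded and incubated 24 h. Then infected with 2,800 Y-strain trypomastigotes harvested from LLC-MK2 cells. On day 3, 14-point 2-fold dilutions added, top 200 μM, 1% DMSO, 72 h. Fixed in 4% PFA, Draq5 stained, imaged at 20x. Infection ratio normalized to DMSO-mock infected and uninfected controls. IC50 by sigmoidal variable-slope fit. Doublets, duplicate experiments.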

Compound	pIC50
O=C(Cn1ccnc1[N+](=O)[O-])NCc1ccccc1 [BENZNIDAZOLE]	4.19
CCCCc1ccc(C(=O)N/N=C/c2ccc([N+](=O)[O-])o2)cc1	5.88
O=C(N/N=C/c1ccc([N+](=O)[O-])o1)c1ccc2ccccc2c1	5.73

Second part, the compound after the results:

pIC50	Compound
5.58	CCCCCC(=O)N/N=C/c1ccc([N+](=O)[O-])o1
5.34	CC(=O)N/N=C/c1ccc([N+](=O)[O-])o1 [NIHYDRAZONE]
5.75	N#Cc1ccc(C(=O)N/N=C/c2ccc([N+](=O)[O-])o2)cc1
5.97	O=C(N/N=C/c1ccc([N+](=O)[O-])o1)c1cccs1
5.84	CC(C)(C)c1ccc(C(=O)N/N=C/c2ccc([N+](=O)[O-])o2)cc1
5.54	O=C(N/N=C/c1ccc([N+](=O)[O-])o1)C1CCCCC1

tested on: Trypanosoma cruzi; assay: Antitrypanosomal activity against Trypanosoma cruzi Y Tc2 amastigotes infected in human U2OS cells up to 200 uM after 72 hrs by Draq5 staining based HCS analysis relative to control; assay type: functional; settings: not given; in short: as §2

Compound	Emax [%]
O=C(Cn1ccnc1[N+](=O)[O-])NCc1ccccc1 [BENZNIDAZOLE]	85.2
CCCCCC(=O)N/N=C/c1ccc([N+](=O)[O-])o1	115
CCCCc1ccc(C(=O)N/N=C/c2ccc([N+](=O)[O-])o2)cc1	115
CC(=O)N/N=C/c1ccc([N+](=O)[O-])o1 [NIHYDRAZONE]	98.7
N#Cc1ccc(C(=O)N/N=C/c2ccc([N+](=O)[O-])o2)cc1	95.5
O=C(N/N=C/c1ccc([N+](=O)[O-])o1)c1cccs1	94.5
O=C(N/N=C/c1ccc([N+](=O)[O-])o1)c1ccc2ccccc2c1	97
CC(C)(C)c1ccc(C(=O)N/N=C/c2ccc([N+](=O)[O-])o2)cc1	98.4
O=C(N/N=C/c1ccc([N+](=O)[O-])o1)C1CCCCC1	119
